Tests used:
Format in all cases: functional
Cavia porcellus [1] = assay: Dose that caused significant inhibition of the platelet activating factor-induced bronchoconstriction in guinea pig after intravenous administration; settings: read-out: ID50 (the source's name)
Procedure, shortened: (§1)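 Male Hartley guinea pigs (400–600 g), urethane-anesthetized (2 g/kg ip), jugular cannula; propranolol given 5 min before PAF; succinylcholine (1.2 mg/kg iv) then ventilation at 40 breaths/min, 4.0 cm³ stroke. Drug or vehicle iv 1 min before PAF 1 μg/kg iv. Tracheal pressure change averaged over four control and four treated animals, expressed as % inhibition; screen at 1 mg/kg.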

Cavia porcellus [2] = assay: Dose that caused significant inhibition of the platelet activating factor-induced bronchoconstriction in guinea pig after peroral administration; settings: po, read-out: ID50 (the source's name)
Procedure, shortened: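 Male Hartley guinea pigs (400–600 g), urethane-anesthetized (2 g/kg ip), jugular cannula, propranolol pretreatment, succinylcholine paralysis and ventilation. Compound or vehicle given orally 2 h before iv PAF challenge (1 μg/kg). Tracheal pressure rise averaged over four control and four dosed animals, giving % inhibition.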

Cavia porcellus [3] = assay: In vivo inhibition of the platelet activating factor-induced bronchoconstriction after 2 hr at dose 50 mg/kg administered perorally in guinea pig; settings: route oral
Procedure, shortened: (§2)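 Oral dosing of 50 mg/kg, either 2 h or 6 h before iv PAF challenge (1 μg/kg), in urethane-anesthetized male Hartley guinea pigs (400–600 g). Animals were propranolol-pretreated, paralysed with succinylcholine and ventilated. Tracheal pressure change averaged over four vehicle and four drug-treated animals and reported as % inhibition.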

Cavia porcellus [4] = assay: In vivo inhibition of the platelet activating factor-induced bronchoconstriction after 6 hr at dose 50 mg/kg administered perorally in guinea pig; settings: route oral; procedure, shortened: as §2
Cavia porcellus [5] = assay: In vivo inhibition of the platelet activating factor-induced bronchoconstriction at dose 1.0 mg/kg administered intravenous in guinea pig; procedure, shortened: as §1

`COc1ccc(C2=C(/C=C/C(=O)N[C@@H](C)CCCc3cccnc3)CCc3cc(OC)ccc32)cc1` was tested, and the ED50 (Cavia porcellus [1]) was 0.15 mg/kg, the ED50 (Cavia porcellus [2]) was 17 mg/kg and the inhibition in vivo at 50 mg/kg (Cavia porcellus [3]) was 75%. It also gave an inhibition in vivo at 50 mg/kg (Cavia porcellus [4]) of 1% and an inhibition in vivo at 1 mg/kg (Cavia porcellus [5]) of 95%.
`COc1ccc(-c2c(/C=C/C(=O)N[C@@H](C)CCCc3cccnc3)ccc3cc(OC)ccc23)cc1` showed an ED50 (Cavia porcellus [1]) of 0.18 mg/kg, an ED50 (Cavia porcellus [2]) of 12 mg/kg and an inhibition in vivo at 50 mg/kg (Cavia porcellus [3]) of 79%. For the same compound, the inhibition in vivo at 50 mg/kg (Cavia porcellus [4]) was 55% and the inhibition in vivo at 1 mg/kg (Cavia porcellus [5]) was 92%.
`CCCCCc1c(/C=C/C(=O)N[C@@H](C)CCCc2cccnc2)sc2cc(OC)ccc12` showed an ED50 (Cavia porcellus [1]) of 0.11 mg/kg, an ED50 (Cavia porcellus [2]) of 5.4 mg/kg and an inhibition in vivo at 50 mg/kg (Cavia porcellus [3]) of 97%. For the same compound, the inhibition in vivo at 50 mg/kg (Cavia porcellus [4]) was 97% and the inhibition in vivo at 1 mg/kg (Cavia porcellus [5]) was 98%.
Compound `CCCCc1c(/C=C/C(=O)N[C@@H](C)CCCc2cccnc2)ccc2c(OC)cccc12` has an ED50 (Cavia porcellus [1]) of 1 mg/kg, an inhibition in vivo at 50 mg/kg (Cavia porcellus [3]) of 4% and an inhibition in vivo at 1 mg/kg (Cavia porcellus [5]) of 50%.
For `CCCCc1c(/C=C/C(=O)N[C@@H](C)CCCc2cccnc2)cc(OC)c2ccc(OC)cc12`, the ED50 (Cavia porcellus [1]) was 0.44 mg/kg, the inhibition in vivo at 50 mg/kg (Cavia porcellus [3]) was 16% and the inhibition in vivo at 1 mg/kg (Cavia porcellus [5]) was 80%.
Work on `CCCCCC1=C(/C=C/C(=O)N[C@@H](C)CCCc2cccnc2)Cc2cc(OC)ccc21` yielded an ED50 (Cavia porcellus [1]) of 0.05 mg/kg, an inhibition in vivo at 50 mg/kg (Cavia porcellus [3]) of 0% and an inhibition in vivo at 1 mg/kg (Cavia porcellus [5]) of 96%.
`CCCCc1c(/C=C/C(=O)N[C@@H](C)CCCc2cccnc2)ccc2ccc(OC)cc12` gave an inhibition in vivo at 1 mg/kg (Cavia porcellus [5]) of 0%.
In the case of `CCCCCc1c(/C=C/C(=O)N[C@@H](CC)CCCc2cccnc2)n(C)c2cc(OC)ccc12`, the ED50 (Cavia porcellus [1]) is reported as 0.07 mg/kg, the ED50 (Cavia porcellus [2]) is reported as 3 mg/kg and the inhibition in vivo at 50 mg/kg (Cavia porcellus [3]) is reported as 99%. It also gave an inhibition in vivo at 50 mg/kg (Cavia porcellus [4]) of 96% and an inhibition in vivo at 1 mg/kg (Cavia porcellus [5]) of 98%.
For `CCCCc1c(/C=C/C(=O)N[C@@H](C)CCCc2cccnc2)cc(OC)c2ccccc12`, the ED50 (Cavia porcellus [1]) was 0.11 mg/kg, the ED50 (Cavia porcellus [2]) was 2.8 mg/kg and the inhibition in vivo at 50 mg/kg (Cavia porcellus [3]) was 95%. The inhibition in vivo at 50 mg/kg (Cavia porcellus [4]) was 52% and the inhibition in vivo at 1 mg/kg (Cavia porcellus [5]) was 90%.
`CCCCC1=C(/C=C/C(=O)N[C@@H](C)CCCc2cccnc2)CCc2cc(OC)ccc21` gave an ED50 (Cavia porcellus [1]) of 0.46 mg/kg, an ED50 (Cavia porcellus [2]) of 50 mg/kg and an inhibition in vivo at 50 mg/kg (Cavia porcellus [3]) of 50%. The inhibition in vivo at 1 mg/kg (Cavia porcellus [5]) was 94%.
`CCCCC/C(=C\C=C\C(=O)N[C@@H](C)CCCc1cccnc1)c1ccc(OC)cc1` showed an ED50 (Cavia porcellus [1]) of 0.05 mg/kg, an ED50 (Cavia porcellus [2]) of 4.1 mg/kg and an inhibition in vivo at 50 mg/kg (Cavia porcellus [3]) of 100%. For the same compound, the inhibition in vivo at 50 mg/kg (Cavia porcellus [4]) was 71% and the inhibition in vivo at 1 mg/kg (Cavia porcellus [5]) was 99%.
In the case of `CCCCc1c(/C=C/C(=O)N[C@@H](C)CCCc2cccnc2)ccc2cc(OC)ccc12`, the ED50 (Cavia porcellus [1]) is reported as 0.45 mg/kg, the ED50 (Cavia porcellus [2]) is reported as 4.2 mg/kg and the inhibition in vivo at 50 mg/kg (Cavia porcellus [3]) is reported as 92%. The inhibition in vivo at 50 mg/kg (Cavia porcellus [4]) was 71% and the inhibition in vivo at 1 mg/kg (Cavia porcellus [5]) was 95%.
Work on `CCCCCc1c(/C=C/C(=O)N[C@@H](C)CCCc2cccnc2)oc2cc(OC)ccc12` yielded an ED50 (Cavia porcellus [1]) of 0.06 mg/kg, an inhibition in vivo at 50 mg/kg (Cavia porcellus [3]) of 0% and an inhibition in vivo at 1 mg/kg (Cavia porcellus [5]) of 89%.
